According to ChEMBL document CHEMBL1137478, “Optimization of triarylimidazoles for Tie2: influence of conformation on potency” (Bioorg Med Chem Lett, 2007):

Columns and labels:
Angiopoietin-1 receptor [1] = biological target: T1, Angiopoietin-1 receptor (Homo sapiens, UniProt Q02763); assay: Inhibition of Tie2
Mus musculus [2] = assay: Inhibition of bFGF-stimulated angiogenesis in Matrigel mouse model at 50 mg/kg, po after 6 days; assay type: functional; conditions: 144 h
Method in brief: (§1)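 Mice bear Matrigel plugs in which angiogenesis is driven by bFGF; compound given as two doses. Control groups are untreated bFGF mice and mice without bFGF. Animals are killed after 6 days, and the heme content of the Matrigel plug is measured as the angiogenesis read-out.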

[3] = biological target: Cyclin-dependent kinase 2 (Homo sapiens, UniProt P24941); assay: Inhibition of CDK2
[4] = biological target: Platelet-derived growth factor receptor beta (Homo sapiens, UniProt P09619); assay: Inhibition of PDGFRbeta
[5] = biological target: Vascular endothelial growth factor receptor 2 (Homo sapiens, UniProt P35968); assay: Inhibition of VEGFR2
Vascular endothelial growth factor receptor 2, sequence (P35968 whole entry): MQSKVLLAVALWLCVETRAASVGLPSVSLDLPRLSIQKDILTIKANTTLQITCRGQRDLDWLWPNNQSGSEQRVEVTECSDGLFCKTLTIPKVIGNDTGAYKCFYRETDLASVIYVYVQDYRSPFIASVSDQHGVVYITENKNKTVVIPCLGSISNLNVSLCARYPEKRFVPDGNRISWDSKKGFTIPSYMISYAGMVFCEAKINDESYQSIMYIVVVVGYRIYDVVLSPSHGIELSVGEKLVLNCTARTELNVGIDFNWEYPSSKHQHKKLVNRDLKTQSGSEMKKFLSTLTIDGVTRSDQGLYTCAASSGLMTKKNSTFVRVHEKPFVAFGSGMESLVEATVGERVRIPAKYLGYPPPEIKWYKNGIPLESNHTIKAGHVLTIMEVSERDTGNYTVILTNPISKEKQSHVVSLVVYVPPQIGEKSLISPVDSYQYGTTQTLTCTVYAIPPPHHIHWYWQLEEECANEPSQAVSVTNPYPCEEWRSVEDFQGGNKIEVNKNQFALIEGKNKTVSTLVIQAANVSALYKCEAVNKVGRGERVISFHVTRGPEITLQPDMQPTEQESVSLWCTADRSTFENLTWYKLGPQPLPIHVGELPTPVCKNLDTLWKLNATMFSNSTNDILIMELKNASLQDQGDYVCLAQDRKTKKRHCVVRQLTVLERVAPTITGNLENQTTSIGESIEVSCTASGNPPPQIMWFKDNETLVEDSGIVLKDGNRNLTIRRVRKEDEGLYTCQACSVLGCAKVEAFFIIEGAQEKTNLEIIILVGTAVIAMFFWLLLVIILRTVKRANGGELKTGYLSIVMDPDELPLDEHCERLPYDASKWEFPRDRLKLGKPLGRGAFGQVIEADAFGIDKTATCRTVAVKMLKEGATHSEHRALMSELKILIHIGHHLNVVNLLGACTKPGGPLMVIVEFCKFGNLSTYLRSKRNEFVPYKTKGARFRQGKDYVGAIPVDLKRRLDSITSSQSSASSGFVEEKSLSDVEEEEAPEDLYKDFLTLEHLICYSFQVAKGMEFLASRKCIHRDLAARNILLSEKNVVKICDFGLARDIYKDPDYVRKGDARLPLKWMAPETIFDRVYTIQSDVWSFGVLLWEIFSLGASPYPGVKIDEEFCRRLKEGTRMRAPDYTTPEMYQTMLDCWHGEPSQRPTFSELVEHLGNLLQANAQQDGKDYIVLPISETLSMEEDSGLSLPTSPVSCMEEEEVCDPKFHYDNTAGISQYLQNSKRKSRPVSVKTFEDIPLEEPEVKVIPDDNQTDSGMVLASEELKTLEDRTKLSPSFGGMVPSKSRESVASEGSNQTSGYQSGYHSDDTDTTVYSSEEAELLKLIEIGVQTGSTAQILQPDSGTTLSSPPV

[6] = biological target: Insulin-like growth factor 1 receptor (Homo sapiens, UniProt P08069); assay: Inhibition of IGFR1
Insulin-like growth factor 1 receptor, sequence (P08069 31-736 limits assumed): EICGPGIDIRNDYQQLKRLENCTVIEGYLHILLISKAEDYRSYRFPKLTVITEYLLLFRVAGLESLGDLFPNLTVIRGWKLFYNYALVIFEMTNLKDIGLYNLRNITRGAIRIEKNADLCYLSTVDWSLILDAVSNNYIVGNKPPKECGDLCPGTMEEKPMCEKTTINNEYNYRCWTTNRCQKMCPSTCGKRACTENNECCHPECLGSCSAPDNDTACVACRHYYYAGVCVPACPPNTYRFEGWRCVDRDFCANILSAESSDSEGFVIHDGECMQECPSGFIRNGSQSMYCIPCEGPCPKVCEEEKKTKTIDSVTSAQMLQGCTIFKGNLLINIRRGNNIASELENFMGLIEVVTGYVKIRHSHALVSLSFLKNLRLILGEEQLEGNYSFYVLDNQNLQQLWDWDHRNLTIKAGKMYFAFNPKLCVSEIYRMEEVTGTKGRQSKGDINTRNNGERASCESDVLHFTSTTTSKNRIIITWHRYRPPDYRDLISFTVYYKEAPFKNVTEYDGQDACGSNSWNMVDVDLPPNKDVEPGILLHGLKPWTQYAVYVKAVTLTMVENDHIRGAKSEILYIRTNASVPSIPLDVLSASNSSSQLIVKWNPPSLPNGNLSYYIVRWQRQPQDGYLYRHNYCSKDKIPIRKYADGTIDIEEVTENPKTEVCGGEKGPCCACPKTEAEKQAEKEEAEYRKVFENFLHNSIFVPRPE
Insulin-like growth factor 1 receptor, sequence (P08069 741-1367 limits assumed): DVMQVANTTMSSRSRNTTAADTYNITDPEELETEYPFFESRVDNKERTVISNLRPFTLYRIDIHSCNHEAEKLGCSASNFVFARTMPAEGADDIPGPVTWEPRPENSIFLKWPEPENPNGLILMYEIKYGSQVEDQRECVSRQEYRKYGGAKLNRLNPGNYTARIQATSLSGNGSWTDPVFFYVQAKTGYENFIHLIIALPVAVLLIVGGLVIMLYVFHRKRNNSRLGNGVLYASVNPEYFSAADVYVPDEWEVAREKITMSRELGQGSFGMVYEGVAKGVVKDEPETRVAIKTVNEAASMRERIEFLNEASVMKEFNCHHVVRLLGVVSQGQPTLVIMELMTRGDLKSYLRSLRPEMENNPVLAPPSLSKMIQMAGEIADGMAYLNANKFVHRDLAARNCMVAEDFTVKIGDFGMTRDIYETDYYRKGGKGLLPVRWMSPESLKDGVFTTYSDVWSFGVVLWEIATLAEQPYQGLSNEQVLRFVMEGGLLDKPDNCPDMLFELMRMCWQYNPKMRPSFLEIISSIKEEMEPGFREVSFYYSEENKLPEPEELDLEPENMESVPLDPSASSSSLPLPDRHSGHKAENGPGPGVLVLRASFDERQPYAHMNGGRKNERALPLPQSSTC

[7] = biological target: Tyrosine-protein kinase ABL1 (Homo sapiens, UniProt P00519); assay: Inhibition of Abl kinase
[8] = biological target: Hepatocyte growth factor receptor (Homo sapiens, UniProt P08581); assay: Inhibition of MET
[9] = biological target: Mast/stem cell growth factor receptor Kit (Homo sapiens, UniProt P10721); assay: Inhibition of KIT
[10] = biological target: Macrophage colony-stimulating factor 1 receptor (Homo sapiens, UniProt P07333)
[11] = biological target: RAC-alpha serine/threonine-protein kinase (Homo sapiens, UniProt P31749); assay: Inhibition of AKT1
RAC-alpha serine/threonine-protein kinase, sequence (P31749 whole entry): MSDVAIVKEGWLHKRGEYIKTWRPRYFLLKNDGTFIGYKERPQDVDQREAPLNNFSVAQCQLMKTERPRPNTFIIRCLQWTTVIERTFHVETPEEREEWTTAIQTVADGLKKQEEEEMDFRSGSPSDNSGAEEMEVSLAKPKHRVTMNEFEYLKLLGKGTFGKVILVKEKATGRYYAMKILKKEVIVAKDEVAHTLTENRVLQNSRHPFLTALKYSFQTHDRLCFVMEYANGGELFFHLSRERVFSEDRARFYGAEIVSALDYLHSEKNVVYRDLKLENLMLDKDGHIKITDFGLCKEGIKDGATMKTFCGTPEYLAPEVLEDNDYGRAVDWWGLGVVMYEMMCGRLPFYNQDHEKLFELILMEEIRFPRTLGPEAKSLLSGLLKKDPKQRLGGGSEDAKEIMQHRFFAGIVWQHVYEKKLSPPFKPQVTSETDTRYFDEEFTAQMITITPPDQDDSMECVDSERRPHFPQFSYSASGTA

Insulin receptor = Insulin receptor (Homo sapiens, UniProt P06213); assay: Inhibition of INSR
MAP kinase p38 = MAP kinase p38 (Homo sapiens, UniProt O15264+Q15759+Q16539+P53778); assay: Inhibition of mitogen-activated protein kinase p38; assay type: protein assay
[12] = biological target: T2, Receptor-type tyrosine-protein kinase FLT3 (Homo sapiens, UniProt P36888); assay: Inhibition of FLT3
T2 sequence (P36888 whole entry): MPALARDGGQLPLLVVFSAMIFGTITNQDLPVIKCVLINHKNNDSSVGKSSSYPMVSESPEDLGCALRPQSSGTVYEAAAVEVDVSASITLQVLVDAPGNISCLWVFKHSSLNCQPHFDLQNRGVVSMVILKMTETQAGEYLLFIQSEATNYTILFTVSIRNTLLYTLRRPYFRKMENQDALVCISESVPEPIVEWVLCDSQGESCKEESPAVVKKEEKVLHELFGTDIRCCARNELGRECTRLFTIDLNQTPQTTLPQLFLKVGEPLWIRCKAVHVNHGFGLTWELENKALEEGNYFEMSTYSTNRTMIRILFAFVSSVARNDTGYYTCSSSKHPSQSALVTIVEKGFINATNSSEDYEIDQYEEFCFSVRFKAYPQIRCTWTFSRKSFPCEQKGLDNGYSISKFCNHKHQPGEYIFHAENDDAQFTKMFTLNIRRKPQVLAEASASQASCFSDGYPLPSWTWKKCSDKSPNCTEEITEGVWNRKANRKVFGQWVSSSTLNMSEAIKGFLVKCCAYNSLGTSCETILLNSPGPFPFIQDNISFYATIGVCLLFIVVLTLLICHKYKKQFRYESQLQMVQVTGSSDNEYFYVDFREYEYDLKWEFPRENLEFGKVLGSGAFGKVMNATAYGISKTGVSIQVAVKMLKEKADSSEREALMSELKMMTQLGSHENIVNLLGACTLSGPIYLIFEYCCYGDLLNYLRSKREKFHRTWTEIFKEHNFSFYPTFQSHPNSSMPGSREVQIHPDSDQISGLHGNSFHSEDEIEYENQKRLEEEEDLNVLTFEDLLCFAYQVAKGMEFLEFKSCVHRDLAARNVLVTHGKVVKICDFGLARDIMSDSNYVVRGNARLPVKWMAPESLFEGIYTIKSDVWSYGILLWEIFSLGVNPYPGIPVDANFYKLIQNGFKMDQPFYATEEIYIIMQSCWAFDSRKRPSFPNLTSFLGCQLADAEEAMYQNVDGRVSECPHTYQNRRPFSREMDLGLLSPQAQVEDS

[13] = biological target: Fibroblast growth factor receptor 1 (Homo sapiens, UniProt P11362); assay: Inhibition of FGFR1
TGF-beta receptor type-1 = biological target: T3, TGF-beta receptor type-1 (Homo sapiens, UniProt P36897)
T3 sequence (P36897 whole entry): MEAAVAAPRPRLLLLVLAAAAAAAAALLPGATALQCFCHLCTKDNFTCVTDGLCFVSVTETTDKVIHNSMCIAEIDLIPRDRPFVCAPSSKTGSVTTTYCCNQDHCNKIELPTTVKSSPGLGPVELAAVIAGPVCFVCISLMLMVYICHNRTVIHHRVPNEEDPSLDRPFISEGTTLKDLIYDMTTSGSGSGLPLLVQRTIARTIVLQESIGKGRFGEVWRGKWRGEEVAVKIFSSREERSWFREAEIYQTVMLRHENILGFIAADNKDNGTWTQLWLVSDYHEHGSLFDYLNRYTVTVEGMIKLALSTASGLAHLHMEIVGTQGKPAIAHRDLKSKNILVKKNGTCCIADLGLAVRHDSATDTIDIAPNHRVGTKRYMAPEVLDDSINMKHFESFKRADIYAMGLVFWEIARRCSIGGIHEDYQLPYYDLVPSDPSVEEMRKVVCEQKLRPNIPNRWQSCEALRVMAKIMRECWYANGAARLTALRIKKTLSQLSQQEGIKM

[14] = biological target: Protein kinase C beta type (Homo sapiens, UniProt P05771); assay: Inhibition of PKCbeta1
Protein kinase C beta type, sequence (P05771 whole entry): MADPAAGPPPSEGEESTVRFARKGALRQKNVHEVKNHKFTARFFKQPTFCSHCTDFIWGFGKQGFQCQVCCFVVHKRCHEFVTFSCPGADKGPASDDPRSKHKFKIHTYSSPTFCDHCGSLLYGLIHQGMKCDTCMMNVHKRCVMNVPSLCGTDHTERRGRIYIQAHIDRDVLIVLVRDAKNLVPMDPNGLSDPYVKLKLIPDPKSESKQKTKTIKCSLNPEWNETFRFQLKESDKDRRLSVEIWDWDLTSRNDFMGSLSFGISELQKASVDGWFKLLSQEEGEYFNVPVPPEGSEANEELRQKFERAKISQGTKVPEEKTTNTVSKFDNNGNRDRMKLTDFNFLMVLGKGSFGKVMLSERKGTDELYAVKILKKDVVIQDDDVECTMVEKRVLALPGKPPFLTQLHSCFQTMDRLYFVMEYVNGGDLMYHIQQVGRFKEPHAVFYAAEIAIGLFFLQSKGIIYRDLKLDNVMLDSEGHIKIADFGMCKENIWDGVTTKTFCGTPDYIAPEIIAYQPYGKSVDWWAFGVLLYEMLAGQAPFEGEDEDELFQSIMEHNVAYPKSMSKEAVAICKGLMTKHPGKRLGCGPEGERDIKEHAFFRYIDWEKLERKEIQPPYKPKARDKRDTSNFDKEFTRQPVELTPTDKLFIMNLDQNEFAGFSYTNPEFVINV

[15] = biological target: Platelet-derived growth factor receptor alpha (Homo sapiens, UniProt P16234); assay: Inhibition of PDGFRalpha
Mus musculus [16] = assay: Inhibition of bFGF-stimulated angiogenesis in Matrigel mouse model at 25 mg/kg, po after 6 days; assay type: functional; conditions: 144 h; method in brief: as §1
[17] = Inhibition of GSK3; design: species or system Homo sapiens
Angiopoietin-1 receptor [18] = biological target: T1, Angiopoietin-1 receptor; assay: Inhibition of Tie2 at 10 uM

T1 sequence (Q02763 whole entry): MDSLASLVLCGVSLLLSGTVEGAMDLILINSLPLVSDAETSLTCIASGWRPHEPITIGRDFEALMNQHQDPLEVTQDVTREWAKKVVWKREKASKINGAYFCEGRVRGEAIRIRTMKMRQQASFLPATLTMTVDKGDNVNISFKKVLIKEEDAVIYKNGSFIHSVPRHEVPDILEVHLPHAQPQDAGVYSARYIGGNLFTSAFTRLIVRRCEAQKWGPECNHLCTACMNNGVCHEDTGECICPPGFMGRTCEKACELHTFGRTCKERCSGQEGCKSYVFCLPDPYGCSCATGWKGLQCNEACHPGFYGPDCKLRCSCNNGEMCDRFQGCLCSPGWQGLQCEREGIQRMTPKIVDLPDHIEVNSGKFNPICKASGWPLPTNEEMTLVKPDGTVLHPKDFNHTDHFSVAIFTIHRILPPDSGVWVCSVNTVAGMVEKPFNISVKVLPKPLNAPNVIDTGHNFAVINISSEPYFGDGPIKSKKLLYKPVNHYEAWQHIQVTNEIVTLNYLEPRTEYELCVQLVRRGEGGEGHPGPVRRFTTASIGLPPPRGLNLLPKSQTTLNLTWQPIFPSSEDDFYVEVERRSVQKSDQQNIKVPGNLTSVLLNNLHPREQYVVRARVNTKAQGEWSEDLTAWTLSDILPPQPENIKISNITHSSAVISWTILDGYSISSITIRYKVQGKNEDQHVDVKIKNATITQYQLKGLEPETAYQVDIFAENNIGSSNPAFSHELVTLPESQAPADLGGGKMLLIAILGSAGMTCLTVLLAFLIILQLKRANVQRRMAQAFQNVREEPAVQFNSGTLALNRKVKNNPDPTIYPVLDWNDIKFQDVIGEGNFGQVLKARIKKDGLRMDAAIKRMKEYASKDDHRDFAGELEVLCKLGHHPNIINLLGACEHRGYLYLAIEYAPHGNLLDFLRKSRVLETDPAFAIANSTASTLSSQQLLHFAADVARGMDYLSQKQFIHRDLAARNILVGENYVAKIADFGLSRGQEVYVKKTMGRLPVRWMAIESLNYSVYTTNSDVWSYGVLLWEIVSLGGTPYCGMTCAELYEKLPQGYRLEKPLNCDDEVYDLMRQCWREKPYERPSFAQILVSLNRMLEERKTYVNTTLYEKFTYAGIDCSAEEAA

Row | IC50 (Angiopoietin-1 receptor [1]) | Compound | also measured
1 | 95 nM | COc1ccc2cc(-c3nc(-c4ccc([S@+](C)[O-])cc4C)[nH]c3-c3ccncc3)ccc2c1 | –
2 | 40 nM | COc1ccc2cc(-c3[nH]c(-c4ccc(S(C)(=O)=O)cc4C)nc3-c3ccncc3)ccc2c1 | –
3 | – | COc1ccc2cc(-c3nc(-c4ccccc4)[nH]c3-c3ccncc3)ccc2c1 | inhibition (Angiopoietin-1 receptor [18]): 60%
4 | 1300 nM | COc1ccc2cc(-c3[nH]c(-c4ccc(SC)cc4C)nc3-c3ccncc3)ccc2c1 | –
5 | 82 nM | COc1ccc2cc(-c3[nH]c(-c4ccccc4Br)nc3-c3ccncc3)ccc2c1 | –
6 | 387 nM | COc1ccc2cc(-c3[nH]c(-c4ccccc4C)nc3-c3ccncc3)ccc2c1 | –
7 | 36 nM | COc1ccc2cc(-c3nc(-c4ccc([S+](C)[O-])cc4C)[nH]c3-c3ccncc3)ccc2c1 (stereo not given) | –
8 | 114 nM | COc1ccc2cc(-c3c(-c4ccncc4)nc(-c4ccc(S(C)(=O)=O)cc4C)n3C)ccc2c1 | –
9 | 51 nM | COc1ccc2cc(-c3[nH]c(-c4ccc([S+](C)[O-])cc4Cl)nc3-c3ccncc3)ccc2c1 (stereo not given) | –
10 | 836 nM | COc1ccc2cc(-c3nc(-c4ccccc4C(C)C)[nH]c3-c3ccncc3)ccc2c1 | –
11 | 1500 nM | COc1ccc2cc(-c3[nH]c(-c4ccc(SC)cc4Cl)nc3-c3ccncc3)ccc2c1 | –
12 | 250 nM | COc1ccc2cc(-c3nc(-c4ccc(S(C)(=O)=O)cc4)[nH]c3-c3ccncc3)ccc2c1 | –
13 | 59 nM | COc1ccc2cc(-c3[nH]c(-c4ccc(S(C)(=O)=O)cc4Cl)nc3-c3ccncc3)ccc2c1 | –
14 | 335 nM | COc1ccc2cc(-c3c(-c4ccncc4)nc(-c4ccc(SC)cc4C)n3C)ccc2c1 | –
15 | 260 nM | COc1ccc2cc(-c3nc(-c4ccccc4C(F)(F)F)[nH]c3-c3ccncc3)ccc2c1 | –
16 | 22 nM | COc1ccc2cc(-c3nc(-c4ccc([S@@+](C)[O-])cc4C)[nH]c3-c3ccncc3)ccc2c1 | –
17 | 346 nM | CCc1ccccc1-c1nc(-c2ccc3cc(OC)ccc3c2)c(-c2ccncc2)[nH]1 | –
18 | 1600 nM | COc1ccc2cc(-c3nc(-c4ccccc4F)[nH]c3-c3ccncc3)ccc2c1 | –
19 | 157 nM | COc1ccc2cc(-c3nc(-c4ccccc4Cl)[nH]c3-c3ccncc3)ccc2c1 | –
20 | 78 nM | COc1ccc2cc(-c3[nH]c(-c4c(Cl)cccc4Cl)nc3-c3ccncc3)ccc2c1 | –

Row | Compound | IC50 (Angiopoietin-1 receptor [1]) | also measured
21 | COc1ccc2cc(-c3c(-c4ccncc4)nc(-c4ccc([S+](C)[O-])cc4C)n3C)ccc2c1 (stereo not given) | 12 nM | inhibition in vivo at 50 mg/kg (Mus musculus [2]): 80%; IC50 [3]: > 30 µM; IC50 [4]: > 30 µM; IC50 [5]: 1500 nM; IC50 [6]: > 30 µM; IC50 [7]: > 30 µM; IC50 [8]: > 30 µM; IC50 [9]: > 30 µM; IC50 [10]: 550 nM; IC50 [11]: > 30 µM; IC50 (Insulin receptor): > 30 µM; IC50 (MAP kinase p38): 4.1 µM; IC50 [12]: > 30 µM; IC50 [13]: 9.7 µM; IC50 (TGF-beta receptor type-1): 296 nM; IC50 [14]: > 30 µM; IC50 [15]: > 30 µM; inhibition in vivo at 25 mg/kg (Mus musculus [16]): 35%; IC50 [17]: > 30 µM
